Sampled rows, rich in hits. Any-hit rate of the full collection: about 3.6%.
PAFAH2 FP inh = PAFAH2 (human) inhibition. inhibition, % at 3.39 µM. recombinant PAFAH2, FP-rhodamine activity probe, fluorescence polarization. 340,000 tested, 0.99% active. AID 492956. Q99487;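 active means inhibition above the mean over all tested compounds plus 3 SD, cut at about 30% in these data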;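 further: inhibitors block probe labeling of enzyme so polarization drops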
pPAFAH inh = inhibitors of human plasma PAF acetylhydrolase (pPAFAH); recombinant pPAFAH, FP-rhodamine probe fluorescence polarization; inhibition, % at 3.39 µM; 330,000 tested, 1.5% active;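 active means inhibition above the mean inhibition across the screen plus 3 SD, cut at about 25% in these data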;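 further: inhibitors block binding of the rhodamine activity-based probe so polarization drops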
Target sequence (Q13093 whole entry, looked up): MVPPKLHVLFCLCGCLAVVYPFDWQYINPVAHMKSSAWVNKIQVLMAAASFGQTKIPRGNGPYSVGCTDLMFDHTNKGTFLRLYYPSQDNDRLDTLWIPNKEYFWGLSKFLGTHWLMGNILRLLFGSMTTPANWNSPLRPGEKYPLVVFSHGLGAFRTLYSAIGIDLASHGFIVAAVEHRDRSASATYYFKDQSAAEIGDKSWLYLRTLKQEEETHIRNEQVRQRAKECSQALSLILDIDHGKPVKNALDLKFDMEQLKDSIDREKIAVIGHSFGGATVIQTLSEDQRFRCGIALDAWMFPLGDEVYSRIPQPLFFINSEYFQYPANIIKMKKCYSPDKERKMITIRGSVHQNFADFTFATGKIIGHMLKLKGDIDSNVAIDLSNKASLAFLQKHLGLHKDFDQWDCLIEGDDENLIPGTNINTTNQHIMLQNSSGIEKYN
IMP-1 inh = blocks Pseudomonas aeruginosa IMP-1 metallo-beta-lactamase; purified IMP-1, nitrocefin hydrolysis, epi-absorbance fluorescence; inhibition, % at 5.6 µM; 290,000 tested, 0.45% active;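 active means inhibition above the mean plus 3 SD of all compounds in the same screening run, cut at about 4.5% in these data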
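System: purified recombinant IMP-1 beta-lactamase. Medium: Zinc- and detergent-supplemented HEPES buffer, pH 7.1. Compound: one 5.6 µM dose […]. Schedule: 15 min preincubation plus 25 min reaction at 25 °C. Technique: Epi-absorbance fluorescence, 480 nm excitation, 530 nm emission.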
PAFAH1B2 FP inh = inhibitors of human PAFAH1B2; recombinant PAFAH1B2, FP-rhodamine activity probe, fluorescence polarization; inhibition, % at 3.39 µM; 340,000 tested, 1.2% active;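 active means inhibition above the mean of all tested compounds plus 3 SD, cut at about 24% in these data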
VIM-2 inh = blocks Pseudomonas aeruginosa VIM-2 metallo-beta-lactamase; AID 1527; 290,000 tested, 0.89% active; purified VIM-2, nitrocefin hydrolysis, epi-absorbance fluorescence; inhibition, % at 5.6 µM;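 active means inhibition above the mean of all tested compounds plus 3 SD, cutoff set per screening run, cut at about 7.5% in these data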;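 further: red hydrolysis product quenches plate fluorescence so inhibitors raise well fluorescence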
PAFAH1B3 FP inh = inhibitors of human PAFAH1B3. Q15102. recombinant PAFAH1B3, FP-rhodamine probe, fluorescence polarization. inhibition, % at 3.39 µM. 340,000 tested, 0.28% active. AID 492972;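 active means inhibition above the screen-wide average of all tested compounds plus 3 SD, cut at about 25% in these data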
Target sequence (Q15102 whole entry, looked up): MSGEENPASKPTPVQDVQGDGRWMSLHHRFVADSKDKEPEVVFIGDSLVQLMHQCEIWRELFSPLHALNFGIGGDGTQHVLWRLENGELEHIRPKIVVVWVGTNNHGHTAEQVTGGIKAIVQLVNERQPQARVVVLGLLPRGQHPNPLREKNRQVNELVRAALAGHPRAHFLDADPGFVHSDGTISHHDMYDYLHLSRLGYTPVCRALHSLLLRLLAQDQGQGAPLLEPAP
PAFAH2 FP conf = confirmation of human PAFAH2 inhibitors; shares compounds with PAFAH2 FP inh; recombinant PAFAH2, FP-rhodamine activity probe, fluorescence polarization; inhibition, % at 3.39 µM; 2,300 tested, 65% active;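 active means mean inhibition over three repeats above a set limit taken from the earlier primary screen, cut at about 30% in these data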;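 further: inhibitor blocks binding of rhodamine activity probe so polarization falls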
Each line names hits and unclear results; the compound was inactive in the other large screens (follow-up assays come after a bar, where shown).

COC(=O)c1cc(COC(=O)c2ccc(OC)c(S(=O)(=O)N3CCCC3)c2)oc1C	PAFAH2 FP inh 40.8 (no result: pPAFAH inh) | PAFAH2 FP conf inactive
CCN(CC)S(=O)(=O)c1cccc(NC(=O)COC(=O)/C=C/c2cccs2)c1	PAFAH2 FP inh 67 | PAFAH2 FP conf 58
CCN(Cc1ccc(OC)c(F)c1)C(=O)/C=C/c1ccc(S(=O)(=O)N2CCOCC2)cc1	none (no result: IMP-1 inh, VIM-2 inh)
COc1ccccc1NS(=O)(=O)c1ccc(O)c(C(=O)OCC(=O)N2c3ccccc3CC2C)c1 (configuration not stated)	PAFAH2 FP inh 57 | PAFAH2 FP conf 47
Cc1ccc(NC(=O)COC(=O)Cc2c[nH]c3ccccc23)cc1F	none (no result: pPAFAH inh, IMP-1 inh, VIM-2 inh)
O=C1C2CCCN2C(=O)N1CCCN1CCN(c2cccc(Cl)c2)CC1 (configuration not stated)	none
COc1cc(OC)cc(-c2nnc(Nc3nc4c(F)cccc4s3)o2)c1	PAFAH2 FP inh 35.8 | PAFAH2 FP conf 30.9
Cc1cc(C)c(S(=O)(=O)N2CCN(C(=O)N3CCCCC3)CC2)c(C)c1	PAFAH2 FP inh 33.6 | PAFAH2 FP conf 29.8
COc1cc(C(=O)OCC(=O)Nc2cc(S(=O)(=O)N3CCOCC3)ccc2C)ccc1OCC(C)C	PAFAH2 FP inh 57.7 (no result: IMP-1 inh, VIM-2 inh) | PAFAH2 FP conf 49.2
CC(NCc1cccc(OCc2ccccc2)c1)C(O)c1ccccc1 (configuration not stated)	none
CCCCOC(=O)c1ccc(N)cc1	none
CCCCCCC(=O)Nc1c(O)c2ccccc2[nH]c1=O	PAFAH2 FP inh 42 | PAFAH2 FP conf inactive
Cc1ccn2c(=O)nc(SCC(=O)NCc3ccccc3Cl)nc2c1	none (no result: IMP-1 inh, VIM-2 inh)
Cc1ccc(O)c(NC(=O)c2cc(-c3cccs3)on2)c1	none
Cc1ccccc1NC(=O)CN1C(=O)S/C(=C/c2cccnc2)C1=O	none
O=C(CS(=O)(=O)Cc1ccccc1)Nc1ccc(Cl)cn1	PAFAH2 FP inh 61.1 | PAFAH2 FP conf 40.0
CCN(C(=O)COC(=O)c1cc(-c2ccc(C)o2)nc2ccccc12)C1CCS(=O)(=O)C1 (configuration not stated)	PAFAH2 FP inh 45.5 | PAFAH2 FP conf inactive
Cc1cccc(NC(=O)COC(=O)c2cccc(S(=O)(=O)N3CCCCCC3)c2)c1	PAFAH2 FP inh 74 (no result: IMP-1 inh, VIM-2 inh) | PAFAH2 FP conf 63
O=C(NCCN1CCOCC1)c1cccc(S(=O)(=O)Nc2cc(Cl)ccc2Cl)c1	none (no result: pPAFAH inh, IMP-1 inh, VIM-2 inh)
CCCc1ccc(OCC(=O)Nc2cc(S(=O)(=O)CC)ccc2O)cc1	PAFAH2 FP inh 32.9 | PAFAH2 FP conf inactive
Cc1csc(Sc2ccc(C(=O)OCC(=O)Nc3ccc(F)cc3[N+](=O)[O-])cc2[N+](=O)[O-])n1	PAFAH2 FP inh 34 | PAFAH2 FP conf inactive
O=C(COC(=O)/C=C/c1ccccc1)NCC1CCCO1 (configuration not stated)	PAFAH2 FP inh 37.2 | PAFAH2 FP conf inactive
Cc1c(C#N)c(O)[nH]c(=O)c1N=Nc1ccc(S(N)(=O)=O)cc1	PAFAH2 FP inh 46.9 | PAFAH2 FP conf inactive
O=C(COC(=O)c1ccc[nH]c1=O)NC1CCCCCC1	none
C[C@H]1CN([C@@H](C)CO)C(=O)c2cc(NC(=O)C3CCCCC3)ccc2O[C@H]1CN(C)C(=O)Nc1ccc2c(c1)OCO2	none (no result: IMP-1 inh, VIM-2 inh)
CCOC(=O)C1CCCN(S(=O)(=O)CCNC(=O)c2cccc(OC)c2)C1 (configuration not stated)	none (no result: IMP-1 inh, VIM-2 inh)
COc1ccc(-c2cc3cc(C(=O)O)ccn3c2C(=O)c2ccccc2)cc1	none
Cc1nn(-c2ccccc2)c(C)c1NC(=O)COC(=O)c1ccc(NC(=O)CC#N)cc1	PAFAH2 FP inh 32.8 | PAFAH2 FP conf inactive
COc1ccc(S(=O)(=O)N2CCOCC2)cc1NC(=O)c1cc(C)oc1C	none (no result: IMP-1 inh, VIM-2 inh)
N/C(=N\OC(=O)c1ccc([N+](=O)[O-])cc1)c1ccc(Br)cc1	none
CCOC(=O)Cn1c(=O)oc2cc(S(=O)(=O)NC(C)(C)CC)ccc21	none
N#C/C(=C(\O)Cc1ccccc1)c1nc2ccccc2[nH]1	none
COc1ccc(C(=O)OCC(=O)NC(C)(C)C)cc1[N+](=O)[O-]	PAFAH2 FP inh 39.3 | PAFAH2 FP conf inactive
CN(C)/C=C1/C=C(c2ccccc2)OC1=O	none
CC1CCCC(C)N1C(=O)COC(=O)c1ccco1 (configuration not stated)	PAFAH2 FP inh 31.1 (no result: IMP-1 inh, VIM-2 inh) | PAFAH2 FP conf inactive
O=C(Nc1ccccc1Cl)c1cc(S(=O)(=O)N2CCCCC2)ccc1N1CCOCC1	none
O=C1Nc2cccnc2N(C(=O)CCl)c2ccccc21	none
Cc1c(C)c2cc(Cl)c(O)c(CN(C)C)c2oc1=O	none
O=C(NCCN1CCCCC1)c1ccc(F)cc1Cl	none
O=C(NC1CC1)C1CCN(S(=O)(=O)c2cc(Cl)ccc2Cl)CC1	none
Cc1ccc(C(=O)OCC(=O)c2ccc(Cl)s2)s1	PAFAH2 FP inh 74 | PAFAH2 FP conf 66
O=C(CS(=O)(=O)Cc1ccccc1)Nc1ccccn1	PAFAH2 FP inh 35.5 | PAFAH2 FP conf inactive
CN1CCN(S(=O)(=O)c2cccc(C(=O)Nc3sccc3C(N)=O)c2)CC1	none (no result: IMP-1 inh, VIM-2 inh)
CC(C)CC1Nc2ncnc(N3CCN(c4ccccn4)CC3)c2N(Cc2ccccc2)C1=O (configuration not stated)	none (no result: IMP-1 inh, VIM-2 inh)
CCOc1ccc(-c2nnc(NC(=O)Cc3cc(OC)c(OC)c(OC)c3)o2)cc1	none
COc1cccc(/C=C2\SC(=S)N(C(Cc3ccccc3)C(=O)O)C2=O)c1 (configuration not stated)	PAFAH2 FP inh 33 | PAFAH2 FP conf inactive
Cc1cc(NC(=O)COC(=O)CC2CCCC2)c([N+](=O)[O-])cc1C	PAFAH2 FP inh 56 | PAFAH2 FP conf inactive
CCOc1ccc(N(CC(=O)NCc2ccc(OC)cc2)S(=O)(=O)c2c(C)[nH]c(=O)[nH]c2=O)cc1	none
CCCCCCOC(=O)c1ccc(N)cc1	PAFAH2 FP inh 67.6 | PAFAH2 FP conf 61.1
CCCCNC(=O)COC(=O)c1ccc(NC(C)=O)cc1	PAFAH2 FP inh 69.8 | PAFAH2 FP conf 53.8
Nc1cc(C(=O)OCC(=O)Nc2cccc(S(=O)(=O)N3CCOCC3)c2)ccc1Cl	PAFAH2 FP inh 64.8 (no result: IMP-1 inh, VIM-2 inh) | PAFAH2 FP conf 57.6
CCS(=O)(=O)c1ccc(O)c(NC(=O)Nc2ccccc2OC)c1	PAFAH2 FP inh 46.5 | PAFAH2 FP conf 59.0
COc1ccccc1NC(=O)c1ccc2nc(C)c(C)nc2c1	none
CC1=C(C#N)C(=O)NC(=O)/C1=C\c1ccc(-c2ccc(C)cc2[N+](=O)[O-])o1	PAFAH2 FP inh 35 (no result: pPAFAH inh) | PAFAH2 FP conf inactive

Screening data from PubChem BioAssay.
